Publication PMC2857698 (Biochemistry, 2010)
Values joined by “and” are separate entries in the source; they are usually repeats but may differ in a detail not shown here. Equal values may be shown once. Read-outs that look alike come from different tables or passages of the source. Blank lines part the entries; values can stand above or below the molecule they belong to.

Columns and labels:
EH domain of EHD1 = test: ITC of NPF peptides binding to EHD1 EH; design: species or system mouse; conditions: ITC, 25 mM MOPS pH 7.0, 1 mM CaCl2
Summary of the method: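 Mouse EHD1 EH domain (V437–E534) expressed as a GST fusion, purified on glutathione resin and thrombin-cleaved on beads. Protein and peptides were dialysed at 4°C against 25 mM MOPS pH 7.0, 1 mM CaCl2, with KCl varied where applicable. ITC was run at 20°C unless stated (5–25°C), with 50–200 μM protein in the cell and peptide titrant 10-fold higher. Single-site fit gave Ka, n and ΔH; ΔG = −RTlnKa, and TΔS came from ΔG = ΔH − TΔS.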

[1] = target: Rsn5-NPF1 peptide (first NPF motif of Rabenosyn-5) (UniProt Q9H1K0); test: ITC; conditions: pH 7.0; 20 C; 0 mM KCl added; 1 mM CaCl2; 25 mM MOPS pH 7.0
Sequence of Rsn5-NPF1 peptide (first NPF motif of Rabenosyn-5) (Q9H1K0 whole entry, looked up, the tested form may be a part): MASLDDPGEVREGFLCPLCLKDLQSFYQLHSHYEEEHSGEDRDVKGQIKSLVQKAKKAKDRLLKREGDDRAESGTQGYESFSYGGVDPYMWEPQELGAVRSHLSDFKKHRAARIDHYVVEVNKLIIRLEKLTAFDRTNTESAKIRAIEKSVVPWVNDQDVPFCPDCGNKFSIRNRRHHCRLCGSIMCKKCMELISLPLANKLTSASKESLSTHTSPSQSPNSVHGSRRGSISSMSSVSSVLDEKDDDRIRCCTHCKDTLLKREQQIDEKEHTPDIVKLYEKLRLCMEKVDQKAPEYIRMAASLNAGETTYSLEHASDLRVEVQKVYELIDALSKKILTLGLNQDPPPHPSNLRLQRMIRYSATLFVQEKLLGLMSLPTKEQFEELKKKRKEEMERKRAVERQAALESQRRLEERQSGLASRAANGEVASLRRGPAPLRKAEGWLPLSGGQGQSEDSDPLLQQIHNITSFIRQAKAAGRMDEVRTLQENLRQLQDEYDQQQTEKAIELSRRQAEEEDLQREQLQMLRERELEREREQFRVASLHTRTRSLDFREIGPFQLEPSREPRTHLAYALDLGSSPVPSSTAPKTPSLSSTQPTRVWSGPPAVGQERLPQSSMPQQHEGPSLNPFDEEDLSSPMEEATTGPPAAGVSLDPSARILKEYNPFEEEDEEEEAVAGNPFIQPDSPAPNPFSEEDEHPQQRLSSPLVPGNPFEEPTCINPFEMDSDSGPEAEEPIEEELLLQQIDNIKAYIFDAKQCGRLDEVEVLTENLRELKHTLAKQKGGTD

[2] = target: Rsn5-NPF1 peptide (first NPF motif of Rabenosyn-5) (UniProt Q9H1K0); test: ITC; conditions: pH 7.0; 20 C; 0 mM KCl added; 1 mM CaCl2; 25 mM MOPS pH 7.0; remark: listed apart in the source
[3] = target: EH domain of EHD1 (mouse), residues V437 to E534 (mouse) (UniProt Q9WVK4)
[4] = target: T1, EH domain of EHD1 (mouse), residues V437 to E534 (mouse, UniProt Q9WVK4 437-534); test: ITC
T1 sequence (looked up): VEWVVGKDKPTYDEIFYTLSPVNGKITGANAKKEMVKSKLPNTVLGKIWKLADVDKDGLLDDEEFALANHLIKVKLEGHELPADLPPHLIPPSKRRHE

EH domain of Reps1 = target: T2, EH domain of Reps1; test: ITC
T2 chain: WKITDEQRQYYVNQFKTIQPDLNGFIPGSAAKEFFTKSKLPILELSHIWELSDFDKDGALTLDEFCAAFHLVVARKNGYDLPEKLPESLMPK

[5] = target: T1, EH domain of EHD1 (mouse), residues …; test: ITC; remark: listed apart in the source
[6] = target: T1, EH domain of EHD1 (mouse), residues …; test: ITC; remark: listed apart in the source
[7] = target: T1, EH domain of EHD1 (mouse), residues …; test: ITC; remark: listed apart in the source
[8] = target: T1, EH domain of EHD1 (mouse), residues …; test: ITC; remark: listed apart in the source
[9] = target: T1, EH domain of EHD1 (mouse), residues …; test: ITC; remark: listed apart in the source
[10] = target: T1, EH domain of EHD1 (mouse), residues …; test: ITC; remark: listed apart in the source
[11] = target: T1, EH domain of EHD1 (mouse), residues …; test: ITC; remark: listed apart in the source
[12] = target: T1, EH domain of EHD1 (mouse), residues …; test: ITC; remark: listed apart in the source
[13] = target: T1, EH domain of EHD1 (mouse), residues …; test: ITC; remark: listed apart in the source
[14] = target: T1, EH domain of EHD1 (mouse), residues …; test: ITC; remark: listed apart in the source
[15] = target: T1, EH domain of EHD1 (mouse), residues …; test: ITC; remark: listed apart in the source
[16] = target: T1, EH domain of EHD1 (mouse), residues …; test: ITC; remark: listed apart in the source

Ka (EH domain of EHD1; 5.0 °C): 17800 M⁻¹ | TΔS (EH domain of EHD1; 5.0 °C): -3867 cal/mol | ΔH (EH domain of EHD1; 5.0 °C): -9279 cal/mol | ΔS (EH domain of EHD1; 5.0 °C): −13.9 cal mol^−1 K^−1 | Ka (EH domain of EHD1; 10.0 °C): 12800 M⁻¹ | TΔS (EH domain of EHD1; 10.0 °C): -4729 cal/mol | ΔG (EH domain of EHD1; 10.0 °C): -5316 cal/mol | ΔH (EH domain of EHD1; 10.0 °C): -10040 cal/mol | ΔS (EH domain of EHD1; 10.0 °C): −16.7 cal mol^−1 K^−1 | Ka (EH domain of EHD1; 15.0 °C): 9390 M⁻¹ | TΔS (EH domain of EHD1; 15.0 °C): -5562 cal/mol | ΔG (EH domain of EHD1; 15.0 °C): -5233 cal/mol | ΔH (EH domain of EHD1; 15.0 °C): -10790 cal/mol | ΔS (EH domain of EHD1; 15.0 °C): −19.3 cal mol^−1 K^−1 | TΔS (EH domain of EHD1; 20.0 °C): -6802 cal/mol | ΔG (EH domain of EHD1; 20.0 °C): -5122 cal/mol | ΔH (EH domain of EHD1; 20.0 °C): -11920 cal/mol | ΔS (EH domain of EHD1; 20.0 °C): −23.2 cal mol^−1 K^−1 | Ka (EH domain of EHD1; 20 °C, KCl 75.0 mM): 6460 M⁻¹ | TΔS (EH domain of EHD1; 20 °C, KCl 75.0 mM): -6744 cal/mol | ΔG (EH domain of EHD1; 20 °C, KCl 75.0 mM): -5106 cal/mol | ΔH (EH domain of EHD1; 20 °C, KCl 75.0 mM): -11840 cal/mol | ΔS (EH domain of EHD1; 20 °C, KCl 75.0 mM): −23.0 cal mol^−1 K^−1 | Ka (EH domain of EHD1; 20 °C, KCl 150.0 mM): 6910 M⁻¹ | TΔS (EH domain of EHD1; 20 °C, KCl 150.0 mM): -6802 cal/mol | ΔG (EH domain of EHD1; 20 °C, KCl 150.0 mM): -5145 cal/mol | ΔH (EH domain of EHD1; 20 °C, KCl 150.0 mM): -11960 cal/mol | ΔS (EH domain of EHD1; 20 °C, KCl 150.0 mM): −23.2 cal mol^−1 K^−1 | Ka (EH domain of EHD1; 20 °C, KCl 300.0 mM): 7490 M⁻¹ | TΔS (EH domain of EHD1; 20 °C, KCl 300.0 mM): -6568 cal/mol | ΔG (EH domain of EHD1; 20 °C, KCl 300.0 mM): -5192 cal/mol | ΔH (EH domain of EHD1; 20 °C, KCl 300.0 mM): -11770 cal/mol | ΔS (EH domain of EHD1; 20 °C, KCl 300.0 mM): −22.4 cal mol^−1 K^−1 | Ka (EH domain of EHD1; 20 °C, KCl 450.0 mM): 7810 M⁻¹ | TΔS (EH domain of EHD1; 20 °C, KCl 450.0 mM): -6069 cal/mol | ΔG (EH domain of EHD1; 20 °C, KCl 450.0 mM): -5217 cal/mol | ΔH (EH domain of EHD1; 20 °C, KCl 450.0 mM): -11290 cal/mol | ΔS (EH domain of EHD1; 20 °C, KCl 450.0 mM): −20.7 cal mol^−1 K^−1 | Ka (EH domain of EHD1; 25.0 °C): 4700 M⁻¹ | TΔS (EH domain of EHD1; 25.0 °C): -8320 cal/mol | ΔG (EH domain of EHD1; 25.0 °C): -5005 cal/mol | ΔH (EH domain of EHD1; 25.0 °C): -13320 cal/mol | ΔS (EH domain of EHD1; 25.0 °C): −27.9 cal mol^−1 K^−1
Molecule: Ac-YESTNPFTAK-NH2 [Rfp2-NPF2]

ΔH [1]: -11300 cal/mol | ΔH [2]: -11300 cal/mol
Molecule: EHD1 EH domain (EH domain-containing protein 1, C-terminal EH domain)

stoichiometry N [3]: 2
Molecule: Rabenosyn-5 peptide containing two NPF motifs

Ka [4]: 6910 M⁻¹ | dH [4]: -12000 cal/mol | stoichiometry N [4]: 1.02 | Ka (EH domain of Reps1): 2000 M⁻¹ | Ka [5]: 4700 M⁻¹ | dH [5]: -13300 cal/mol | stoichiometry N [5]: 0.99 | Ka [6]: 6640 M⁻¹ and 7030 M⁻¹ | dH [6]: -11900 cal/mol and -11800 cal/mol | stoichiometry N [6]: 1.03 and 1.01 | Ka [7]: 6460 M⁻¹ | dH [7]: -11800 cal/mol | stoichiometry N [7]: 0.96 | Ka [8]: 9390 M⁻¹ | dH [8]: -10800 cal/mol | stoichiometry N [8]: 1.03 | Ka [9]: 12800 M⁻¹ | dH [9]: -10000 cal/mol | stoichiometry N [9]: 1.02 | Ka [10]: 7810 M⁻¹ | dH [10]: -11300 cal/mol | stoichiometry N [10]: 1.04 | Ka [11]: 7490 M⁻¹ | dH [11]: -11800 cal/mol | stoichiometry N [11]: 0.99 | Ka [12]: 17800 M⁻¹ | dH [12]: -9280 cal/mol | stoichiometry N [12]: 0.97
Molecule: Ac-YESTNPFTAK-NH2 [Rfp2-NPF2, peptide of NPF2 of Rab11-Fip2 (Ac-YESTNPFTAK-NH2)]

Ka [4]: 53000 M⁻¹ | dH [4]: -10500 cal/mol | stoichiometry N [4]: 1.09 | Ka [13]: 168000 M⁻¹ | dH [13]: -10400 cal/mol | stoichiometry N [13]: 0.97 | Ka (EH domain of Reps1): 2000 M⁻¹ | Ka [5]: 606000 M⁻¹ | dH [5]: -11900 cal/mol | stoichiometry N [5]: 0.98 | Ka [6]: 814000 M⁻¹ and 861000 M⁻¹ | dH [6]: -11300 cal/mol | stoichiometry N [6]: 0.98 and 1.02 | Ka [7]: 115000 M⁻¹ | dH [7]: -10300 cal/mol | stoichiometry N [7]: 0.95 | Ka [8]: 1.1e+06 M⁻¹ | dH [8]: -10400 cal/mol | stoichiometry N [8]: 0.99 | Ka [9]: 1.71e+06 M⁻¹ | dH [9]: -9680 cal/mol | stoichiometry N [9]: 0.98 | Ka [14]: 86500 M⁻¹ | dH [14]: -10900 cal/mol | stoichiometry N [14]: 0.99 | Ka [10]: 17800 M⁻¹ | dH [10]: -10400 cal/mol | stoichiometry N [10]: 1.04 | Ka [15]: 302000 M⁻¹ | dH [15]: -10400 cal/mol | stoichiometry N [15]: 0.97 | Ka [11]: 24800 M⁻¹ | dH [11]: -10300 cal/mol | stoichiometry N [11]: 1.04 | Ka [12]: 2.03e+06 M⁻¹ | dH [12]: -8990 cal/mol | stoichiometry N [12]: 0.98 | Ka [16]: 65000 M⁻¹ | dH [16]: -10500 cal/mol | stoichiometry N [16]: 1.05
Molecule: Ac-GPSLNPFDEED-NH2 [Rsn5-NPF1, peptide of NPF1 of Rabenosyn-5 (Ac-GPSLNPFDEED-NH2)]
